NR1D1 modulator: modulators of Rev-erb alpha DNA binding, primary screen, biochemical, FITC-DNA, fluorescence polarization, uHTS | activity, % at 10 µM | AID 1259318, 2017 | Nuclear receptor subfamily 1 group D member 1 (Homo sapiens), P20393 | Rev-erbα–FITC-DNA binding, 90 min | actives 0.79% (n = 370,000);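 active = activity above about 14%, limit read from the data; passing the limit was not always enough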;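 note: 0% = DMSO wells with 35 nM protein and 100% = DMSO wells with 750 nM protein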
Target sequence (P20393 whole entry, looked up): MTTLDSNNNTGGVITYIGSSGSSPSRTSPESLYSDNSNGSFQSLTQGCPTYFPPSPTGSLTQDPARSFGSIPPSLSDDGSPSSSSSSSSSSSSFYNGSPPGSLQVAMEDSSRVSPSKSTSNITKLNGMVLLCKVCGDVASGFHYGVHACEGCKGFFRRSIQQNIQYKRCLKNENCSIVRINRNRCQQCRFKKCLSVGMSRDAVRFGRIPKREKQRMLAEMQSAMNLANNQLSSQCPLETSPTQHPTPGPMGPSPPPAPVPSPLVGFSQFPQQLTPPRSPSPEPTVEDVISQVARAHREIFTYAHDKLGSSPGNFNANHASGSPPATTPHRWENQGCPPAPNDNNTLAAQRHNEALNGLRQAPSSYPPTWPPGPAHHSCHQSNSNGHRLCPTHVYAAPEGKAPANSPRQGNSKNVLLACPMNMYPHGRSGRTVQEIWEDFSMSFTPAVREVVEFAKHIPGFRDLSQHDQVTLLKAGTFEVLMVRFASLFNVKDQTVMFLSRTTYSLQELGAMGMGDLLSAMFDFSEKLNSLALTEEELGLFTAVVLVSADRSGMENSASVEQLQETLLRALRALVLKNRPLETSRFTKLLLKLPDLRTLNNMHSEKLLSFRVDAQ
GalR3 antag: GalR3 antagonists in HEK293 cells, primary screen, cell-based, fluorescence readout. actives 0.44% (n = 360,000). Galanin receptor type 3 (Homo sapiens), O60755. HEK293 GalR3-CNG cAMP membrane potential fluorescence; galR3 body fused to GalR1 C-terminus. inhibition, % at 3 µM;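 active = inhibition above the screen-wide average plus 3 SD, cut at about 13% in these data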;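 note: forskolin and galanin both at EC90 stimulate the cells; cAMP rise reported by CNG channel membrane potential dye signal; 0% = forskolin plus galanin with DMSO and 100% = forskolin alone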
NR2E3 ag-1: inhibitors of NR2E3-RetCOR corepressor binding, primary screen, NR2E3 agonist project, biochemical, TR-FRET, GST-NR2E3, biotin-RetCOR; 1536-well; inhibition of corepressor binding, % at 4.78 µM; actives 0.12% (n = 320,000);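 active = percent inhibition above the cutoff of mean plus 3 SD of all tested compounds, set per screening campaign, cut at about 20% in these data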;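 note: 0% = DMSO wells and 100% = biotin wells as full block of FRET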
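system = GST-tagged NR2E3 plus biotinylated RetCOR corepressor | input = 1.35 nM GST-NR2E3 | also added = 7 nM biotin-RetCOR | schedule = 5 h incubation at 4 °C | measured by = TR-FRET with europium anti-GST and streptavidin-D2, 340 nm excitation | read-out = percent loss of FRET ratio relative to control wells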
NR2E3 ag-2: NR2E3 agonists in two-hybrid cells, primary screen, cell-based, luminescence, CHO-S, Gal4-NCOR/VP16-NR2E3. luciferase. inhibition of corepressor binding, % at 3.98 µM. actives 0.35% (n = 360,000). AID 602229, 2012;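 active = inhibition above the mean of all tested compounds plus 3 SD, cut at about 70% in these data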;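 note: 0% = DMSO with NR2E3 transfected cells and 100% = cells lacking NR2E3 construct; higher means lower luciferase signal from less NR2E3 corepressor binding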
PG9 binder: binders of HIV-1 gp120 antibody PG9, primary screen, biochemical, TR-FRET; TR-FRET gp120-PG9 antibody binding; inhibition, % at 6.7 µM; actives 0.43% (n = 360,000); AID 624416, 2012; in the data active = inhibition above about 8.5%
NR1D1 mod conf: modulators of Rev-erb alpha DNA binding, confirmation, biochemical, FITC-DNA, fluorescence polarization, single point. shares compounds with NR1D1 modulator. 90 min. activation, % at 25 µM. actives 61% (n = 3,000);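 active = activation at or above a set limit, or at least 3 SD above the negative control mean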;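 note: 0% = 35 nM protein with DMSO and 100% = 750 nM protein high control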
RORg counter: modulation of RORgamma DNA binding, dose response, counter-screen for Rev-erb alpha modulator project, biochemical, fluorescence polarization, FITC-DNA | purified RORgamma protein-FITC-DNA binding | shares compounds with NR1D1 modulator | IC50, µM | actives 8% (n = 910);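 active = Compounds whose fitted half-maximal concentration for disrupting protein-DNA binding is below 10 micromolar; the record names Rev-erb in its text, so the target is in doubt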
* hit, by the source's call; i = inactive; . = no result shown. This is a sample that favours compounds with a hit; in the whole collection about 1.8% have one here.

SMILES	NR1D1 modulator	GalR3 antag	NR2E3 ag-1	NR2E3 ag-2	PG9 binder	NR1D1 mod conf	others
CC(C(=O)Nc1cccnc1)c1ccc([N+](=O)[O-])cc1 (stereo unspecified)	2	-2	2	5	-2	.
O=C1CCC[C@H]2Cc3nc4ccccc4cc3C[C@]23CCCN13	-2	.	.	.	.	.
Cc1ccc(C(=O)n2ccc3ccc(-c4ccc5ccn(Cc6ccccc6)c5c4)cc32)cc1	39*	.	.	.	.	27*
Cc1cc(OCC(=O)Nc2ccccn2)c2c(C)c(C)c(=O)oc2c1	33*	-8	1	-18	-1	2
CCN(CC)C1=CC2=CC(=C(C#N)C#N)CCC2CC1 (stereo unspecified)	66*	-3	-2	20	-7	24*
COC(=O)[C@]12C[C@H](CC(=O)NCc3cccs3)C(=O)N(CCC3=CCCCC3)C1=C[C@H](C(C)(C)C)O[C@@H]2C	1	-5	.	.	-1	.
O=[N+]([O-])c1cnc2ccccc2c1Sc1ccccc1	-4	.	.	.	.	.
COc1cccc(-c2cc(=O)c3cc(NC(=O)c4ccccc4)ccc3[nH]2)c1	26*	-5	-6	0	-14	10
Cc1cc(NS(=O)(=O)c2ccc(NC(=O)CSc3nnc(-c4cnccn4)n3-c3ccccc3)cc2)nc(C)n1	2	.	.	.	.	.
COC(=O)C1CCCCN1C(=O)c1cc(COc2cccc3cccnc23)on1 (stereo unspecified)	-1	1	0	-11	-2	.
Clc1ccc(OCc2nn3c(-c4ccccc4)nnc3s2)c(Cl)c1	26*	-5	1	-37	1	35*
CC(C)(C)c1ccc(S(=O)(=O)N2CCC(C(=O)N3CCN(C4CCCCC4)CC3)CC2)cc1	-3	.	.	.	.	.
CCOc1cc(N(CC)CC)ccc1/C=C(/C#N)c1nc2ccccc2[nH]1	73*	-1	0	7	-2	58*	RORg counter=>40
Cc1occc1C(=O)N/N=C/c1c(O)ccc2ccccc12	25*	-10	3	-99	1	25*
CCOC(=O)/C(C#N)=C1\Nc2ccccc2N=C1N(CC(C)C)CC(C)C	4	-13	-1	41	-1	.
Cc1nc(NCCc2ccc(Cl)cc2)c2nnn(Cc3ccccc3)c2n1	40*	-8	-1	-19	-1	35*	RORg counter=i
O=C(Nc1c(C(=O)Nc2cccc(F)c2)oc2ccccc12)c1ccc2c(c1)OCO2	51*	-5	3	-14	0	17
O=C(CNC(=O)c1ccc(Cl)cc1)OCC(=O)c1ccccc1	2	0	3	12	-1	.
Cn1cc(SCC(=O)NCC2CCCO2)c2ccccc21 (stereo unspecified)	30*	.	3	2	-2	1
CCCC1CCC2(CC1)CCC2OC(=S)NCCc1ccc(Cl)cc1 (stereo unspecified)	0	.	.	.	.	.
Cc1noc(NS(=O)(=O)c2ccc(NC(=O)CSc3nc4c(cc3C#N)CCC4)cc2)c1C	0	1	3	8	0	.
OC[C@H]1CC[C@@H]2O[C@H](CCc3ccc(-c4ccc(F)cc4)cc3)[C@H](n3cc(C4CC4)nn3)C[C@@H]2O1	1	.	.	.	.	.
Cc1ccc(Cn2c(SCC(=O)Nc3cc(C)on3)nc3ccccc3c2=O)cc1	45*	-3	1	-9	17*	19*
c1cc2c(cc1CN1CCN(C3CCCCCC3)CC1)OCO2	-4	-11	1	-10	-2	.
C/C(N)=C(/C#N)C(=O)CSc1nc2ccccc2c(=O)n1Cc1ccc(C)cc1	70*	3	-6	11	1	25*

Source: PubChem (several laboratories)
